Calls of active or inactive are those of the source. No cut-off for these calls is given here.
Columns and labels:
[1] = system: Oocyte; test: Induction of immature stage VI Xenopus oocyte maturation assessed as spontaneous maturation measured as germinal vesicle (nuclear) breakdown at 100 uM after overnight incubation; assay type: functional, cell-based
Method in brief: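 Isolated Xenopus oocytes (20 per well) incubated overnight with compound in DMSO at 100 μM final, no progesterone. The next morning, GVBD is scored as a white spot at the animal pole. Rate is expressed relative to DMSO controls, where 2.0 means spontaneous maturation.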

[2] = Anticancer activity against human BT549 cells assessed as growth inhibition at 10^-5 M; assay type: functional; settings: BT-549, read-out: GI
Method in brief: (§1)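 NCI-60 human tumour cell line panel screened at a single concentration of 10^-5 M; value is percent growth inhibition relative to untreated growth.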

[3] = system: CCRF-CEM; test: Anticancer activity against human CCRF-CEM cells assessed as growth inhibition at 10^-5 M; assay type: functional; settings: read-out: GI; method in brief: as §1

In the case of C[C@@]12CC/C=C(/CO)CC[C@@H]3/C(=C\c4ccccc4Br)C(=O)O[C@@H]3[C@@H]1O2, the Activity [1] is reported as “Active”, the inhibition of growth at 10 µM [2] is reported as 24.2% and the inhibition of growth at 10 µM [3] is reported as 28.5%.

Source: ChEMBL document CHEMBL3352597, “Heck products of parthenolide and melampomagnolide-B as anticancer modulators that modify cell cycle progression” (Eur J Med Chem, 2014)
